Screen size: about 65,000 compounds; about 1,200 (1.8%) were called active.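 Rule for the calls: active = activation above the mean activation of all tested compounds plus 3 SD (cut at about 50% in these data); inactive = the rest.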 Only a selection was taken, and actives are over-represented in it overall.
What follows are compounds tested against Steroidogenic factor 1 (Homo sapiens) (UniProt Q13285) (assay: SF-1 ligand-binding domain transactivation enhancers – cell-based, CHO-K1, Gal4-SF-1 LBD, luciferase luminescence, primary screen (AID 522)). Conditions: CHO-K1 Gal4-SF-1 LBD luciferase reporter; at 10 µM; active compounds read high; % increase over DMSO SF-1-specific signal.
Summary of the method: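 Assay system: CHO-K1 cells co-transfected with Gal4 DBD–human SF-1 LBD, 5xGal4 luciferase reporter; doses: 10 µM only; incubation: 20 h compound exposure at 37 °C after 1 h cell settling; signal: luciferase light emission; evaluation: percent activation versus DMSO; repeats: one test per compound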

Chain of Steroidogenic factor 1 (Homo sapiens) (Q13285 whole entry, looked up, the tested form may be a part): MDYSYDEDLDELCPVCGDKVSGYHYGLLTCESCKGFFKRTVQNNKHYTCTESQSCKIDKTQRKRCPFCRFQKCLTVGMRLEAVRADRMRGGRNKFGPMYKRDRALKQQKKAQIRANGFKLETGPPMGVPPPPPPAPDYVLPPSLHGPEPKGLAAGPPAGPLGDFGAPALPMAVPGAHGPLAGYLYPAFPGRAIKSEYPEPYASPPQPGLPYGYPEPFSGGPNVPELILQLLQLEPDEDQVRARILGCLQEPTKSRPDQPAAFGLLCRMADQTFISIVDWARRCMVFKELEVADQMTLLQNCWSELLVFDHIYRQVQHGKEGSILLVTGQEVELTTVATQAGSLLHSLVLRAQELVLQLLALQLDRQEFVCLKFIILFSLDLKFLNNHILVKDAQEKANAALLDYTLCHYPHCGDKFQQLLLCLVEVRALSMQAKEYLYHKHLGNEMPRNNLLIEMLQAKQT

activation, inactive:
COC(=O)c1cc(Cl)c(NC(=O)c2ccco2)cc1OC -3%, CCc1nnc(NC(=O)c2ccc(S(=O)(=O)NC3CCCCC3)cc2)s1 6.1%, COc1ccc(-n2nnnc2SCC(=O)c2ccc(OC)c(OC)c2)cc1 -4.4%, CCCNC(=O)Nc1ccccc1C(=O)Nc1ccc(OC)cc1 7.4%, COc1ccc(N(C(=O)c2cccnc2)S(=O)(=O)c2ccc3c(c2)n(C)c(=O)n3C)cc1 -24.3%, COc1ccc(N2CCN(C(=O)CSc3nnc4ncccn34)CC2)cc1 -2.5%, N#C/C(=C1\CCCN1)c1nc(-c2ccccc2)cs1 30%, CCN1C(=O)/C(=C\N2CCN(c3ccccc3)CC2)SC1=S -22.3%, O=C(O)CSCc1nc2ccccc2s1 15.5%, O=C(CN1CCN(C(=O)c2ccco2)CC1)Nc1ccc(Cl)c(C(F)(F)F)c1 11.1%, COc1ccc(OC)c(C2N(c3ccccn3)C(=O)C3CCCN32)c1 (stereo not given) -12.3%, CCN(CCCCOC(=O)c1ccc(OC)c(OC)c1)C(C)Cc1ccc(OC)cc1 (stereo not given) -10.3%, CCn1c(SCC(=O)Nc2nc3ccc(OC)cc3s2)nnc1-c1ccoc1C 13.2%, CCOC(=O)c1cccc(NC(=O)CN(c2ccc(C)cc2)S(=O)(=O)c2c(C)noc2C)c1 -5.1%, Cc1ccc(S(=O)(=O)N2CCC(N3CCCCCC3)CC2)cc1 10.8%, O=C(Nc1ccc(Cl)cn1)Nc1cccs1 47.6%, O=C(c1cc(-c2ccc(O)cc2)on1)N1CCCc2ccccc21 47.5%, C=C(C)COc1ccc(-c2n[nH]c(C)c2-c2ccccc2OC)c(O)c1 -12.7%, CCOC(=O)C1CCCCN1Cc1ccc(OC)c(OC)c1OC (stereo not given) -21.3%, Cc1cc(C)cc(N(CC(=O)NCC2CCCO2)S(=O)(=O)c2c(C)noc2C)c1 (stereo not given) -8.7%, O=C(c1cccc(C(=O)N2CCc3ccccc32)n1)N1CCc2ccccc21 -0.8%, CCCn1c(O)c(CN2CCCC(C)C2)c(C)c(C#N)c1=O (stereo not given) -4.9%, COc1ccc(CN(C(=O)c2cccs2)c2nccs2)cc1OC 7.7%, O=C(Nc1ccc(Oc2ccccc2)cc1)c1ccco1 44%, CCN(CC(=O)Nc1ccc2c(c1)OCCO2)Cc1cc(=O)oc2cc(C)c(C)cc12 -19.6%, O=C(CSc1nnc(-c2ccco2)n1Cc1ccccc1)NC(=O)NCc1ccco1 -12.1%, COc1ccc2[nH]c(=O)c(-c3noc(-c4ccc(F)cc4)n3)cc2c1 -0.1%, CCCCCOC(=O)NCCOC(=O)Nc1ccc(C(=O)OCC)cc1 -12.6%, Cc1cccc(NC(=O)COc2ccccc2C)n1 -19.2%, Cn1c(=NC(=O)CSCC(=O)N2CCCCC2)sc2ccccc21 8.9%, Cc1ccc(C(=O)Nc2ccc3c(c2)OCO3)cc1S(=O)(=O)N1CCCCC1 22.6%, CCOC(=O)C1CCc2nc3ccccc3c(=O)n21 (stereo not given) 2.2%, CCCc1[nH]nc2c1C(c1ccc(Br)s1)C(C#N)=C(N)O2 (stereo not given) 15.9%, COc1ccc(C(=O)Nc2ccc(S(=O)(=O)Nc3onc(C)c3C)cc2)cc1OC -3.3%, O=C(CSc1nnc(-c2ccc(NS(=O)(=O)c3ccccc3)cc2)o1)NCC1CCCO1 (stereo not given) -0.8%, CC(C)Cc1cc(C(=O)Nc2cc(Br)ccc2O)no1 11.7%, O=C(CSc1nnc(-c2ccco2)n1CC1CCCO1)c1ccccc1 (stereo not given) 16.7%, CCOC(=O)c1ccccc1NC(=O)CC1Nc2ccccc2NC1=O (stereo not given) 3.2%, Cc1ccc(C(=O)NC2CC(C)(C)NC(C)(C)C2)c(C)c1 4.3%, CCCCOC(=O)c1ccc(N2C(=O)CC(N3CCN(C/C=C/c4ccccc4)CC3)C2=O)cc1 (stereo not given) -6.3%, CCOc1cc(C(=O)Nc2ncccn2)cc(OCC)c1OCC -1.3%, Cc1occc1C(=O)N1CCCc2ccccc21 -7.2%, Cn1nnnc1SCC(=O)N1CCN(Cc2ccccc2)CC1 -17.2%, CN(c1ccc(C(=O)N2CCc3ccccc3C2)cc1)S(C)(=O)=O 22.9%, COc1cccc(-n2cc3c(c2-c2ccccc2)c(=O)n(C)c(=O)n3C)c1 -21.1%, Cc1ccc(C(=O)CSc2nc3ccccc3c(=O)n2N)o1 32.8%, CCS(=O)(=O)N1CCCC(C(=O)NCCCN(C)Cc2ccccc2)C1 (stereo not given) -14.4%, O=C(NCc1cn2ccsc2n1)Nc1ccc(Cl)cc1 -1.8%, COc1cc(C2C(C#N)=C(C)NC3=C2C(=O)CC(C)(C)C3)ccc1O (stereo not given) 1.5%, Cc1cc(NC(=O)c2cnn3cccnc23)n(-c2ccccc2)n1 2.1%, CC(=O)N1CCC(C(=O)Nc2nc(-c3ccccc3)ns2)CC1 -1.6%, COc1cc2cc(CN(CCN3CCCC3)C(=O)Nc3ccccc3Cl)c(=O)[nH]c2cc1OC -8.6%, COC(=O)c1sc(NC(=O)c2ccc(OC)cc2OC)nc1C -57.8%, CCc1ccccc1N(CC(=O)NCCSCc1ccco1)S(C)(=O)=O 4.6%, Fc1ccc2nc(N3CCCCC3)sc2c1 43.3%, CC(C)C(NC(=O)OCc1ccccc1)C(=O)OCC(=O)N1C(C)CCCC1C (stereo not given) -2.9%, COc1ccc(Cn2nnc3c(=O)[nH]c(C4CCN(C(=O)c5ccccc5Cl)CC4)nc32)cc1 -2.2%, CCOc1nc(-c2ccc(OC)cc2)ccc1-c1noc(-c2cc(OC)c(OC)c(OC)c2)n1 -8.3%, CN(Cc1ccccc1)C(=O)CCNC(=O)Cn1cnc2ccccc2c1=O -16%, NC(=O)COc1ccc2c3c(c(=O)oc2c1)CCCCC3 -7.8%, COc1ccc(CCN(C)C(=O)C2CCCN(Cc3ccc(OC)c(OC)c3)C2)cc1OC (stereo not given) 5.8%, O=C(Cn1c(=O)sc2ccccc21)Nc1ccc2c(c1)OCCO2 -9.9%, C=CCn1c(CC(=O)Nc2cccc(OC)c2)nnc1SCC(=O)NC1CCCCC1 12.8%, Cc1cccc(-n2ncc3c(N4CCc5ccccc54)ncnc32)c1 33.4%, Cc1c(C(=O)NCC2CCCO2)sc2nc(-c3ccccc3)cn12 (stereo not given) 9%, Cc1ccc(-c2noc(CN3CCN(Cc4ccccc4)CC3)n2)cc1 16.7%, C=CCn1c(C)cc(C(=O)CN2C(=O)c3ccccc3C2=O)c1C 27.3%, COc1cccc(N(CC(=O)Nc2cccc(N(C)S(C)(=O)=O)c2)S(C)(=O)=O)c1 1.3%, Cc1occc1C(=O)Nc1nnc(-c2ccncc2)s1 20.4%, Cc1ccc(Cn2ccc(NC(=O)C3C4CCC(C4)C3C(=O)O)n2)cc1 (stereo not given) 3.1%, Cc1cccc(-n2nc3c(c2NC(=O)c2ccc(Br)o2)CSC3)c1C 9.6%, CN1CCN(CC(=O)Nc2sc3c(c2C#N)CCC(C(C)(C)C)C3)CC1 (stereo not given) 17.2%, CC(Sc1sc(=S)sc1SC(C)C(=O)O)C(=O)O (stereo not given) -6.9%, COC(=O)c1ccc(NC(=O)C(C)N2C(=O)c3ccccc3C2=O)cc1 (stereo not given) 11.6%, CCOC(=O)C1CCN(C(=O)CC2C(=O)N(Cc3ccccc3)C(C)c3nc4ccccc4n32)CC1 (stereo not given) 14.5%, CCOC(=O)c1nc(-c2ccc3c(c2)OCO3)[nH]c1C 46.3%, O=C(Nc1ncccn1)c1cccs1 18.9%, Cc1ccccc1OCCC(=O)Nc1c(C)n(C)n(-c2ccccc2)c1=O 13.7%, O=C(O)CCC(=O)N(Cc1ccco1)c1nc(-c2ccccc2)cs1 9.9%, COc1ccc(CC(=O)Nc2ccc(-c3nnc(-c4ccccc4)o3)cc2)cc1 -59.5%, Cc1ccccc1N1C(=O)C2ON(c3ccccc3)C(c3ccncc3)C2C1=O (stereo not given) 5.4%

activation, active:
N#C/C=C1\Sc2ccccc2C(=O)N1CC(=O)N1CCN(S(=O)(=O)c2ccccc2)CC1 53.6%, COc1ccc2c(c1)CCc1c(C(=O)N3CCCC3)noc1-2 55.3%, Cn1c(=O)c(C(=O)Nc2ncccn2)c(O)c2ccccc21 64.2%, COc1ccccc1NC(=O)c1ccc(C)s1 50.1%, COc1ccc(OCc2ccc(-c3nc4ccccc4c(=O)n3N)o2)cc1 59%, Cc1ccc(OCC(=O)Nc2ccc(-c3nnc(-c4ccco4)o3)cc2)cc1 65.5%, c1ccc(CSc2nnc(-c3ccco3)n2Cc2ccccc2)cc1 76%, Cc1cc2nc(-c3ccc(NC(=O)c4cccnc4)cc3)oc2cc1C 54.8%, COc1ccc(NC(=O)Nc2cccc3cccnc23)cc1 65.5%, CC(C)COC(=O)c1ccc(NC(=O)C2C3C=CC(C3)C2C(=O)O)cc1 (stereo not given) 63.7%, CCCCOC(=O)c1[nH]c(C)c(C(=O)OC)c1C 77.7%, COc1ccc(-c2cn3ccsc3n2)cc1 53.3%, O=C(CSCc1cccs1)N1CCCC1 60.5%, N#Cc1nc(Cc2ccccc2)oc1NCCc1ccccc1 63.4%, Cn1nnc2cc(C(=O)NCCC3=CCCCC3)ccc21 49.9%, CCOC(=O)c1ccc(-c2ccc(C(=O)Nc3cccnc3)o2)cc1 51.3%, COc1ccccc1-c1cc(C(=O)N2CCCCC2)no1 82.1%, COc1cc(C2C3C(=O)N(c4ccccc4)C(=O)C3ON2c2ccccc2)ccc1O (stereo not given) 51.7%, COC(=O)c1sc(NC(=O)c2csc3c2CCCC3)nc1C 50.9%

Source: PubChem BioAssay AID522 (The Scripps Research Institute Molecular Screening Center, 2006)
